From ChEMBL document CHEMBL3779767, “Identification of potent and selective MTH1 inhibitors” (Bioorg Med Chem Lett, 2016)
Activity calls are given as the source filed them. No cut-off for these calls is given here.

Legend:
[1] = Half life in human liver microsomes; format: ADME
In short: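 Incubated with human or mouse liver microsomes; the read-out was intrinsic clearance alongside half-life, given in hours.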

[2] = molecular target: Tyrosine-protein kinase JAK2 (Homo sapiens) (UniProt O60674); assay: Inhibition of partial length human JAK2 JH1 catalytic domain expressed in mammalian system at 1 uM
In short: (§1)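 Single-point screen within a 97-kinase profiling panel, with the test compound at 1 µM.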

[3] = molecular target: Serine/threonine-protein kinase 32C (Homo sapiens) (UniProt Q86UX6); assay: Inhibition of partial length human YANK3 expressed in bacterial system at 1 uM
In short: (§2)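 Single-concentration screen across a panel of 97 kinases, with the test compound at 1 uM.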

[4] = molecular target: RAC-alpha serine/threonine-protein kinase (Homo sapiens) (UniProt P31749); assay: Inhibition of partial length human AKT1 expressed in bacterial system at 1 uM; in short: as §1
[5] = molecular target: Phosphatidylinositol 4-phosphate 3-kinase C2 domain-containing subunit beta (Homo sapiens) (UniProt O00750); assay: Inhibition of partial length human PIK3C2beta expressed in mammalian system at 1 uM; in short: as §2
[6] = molecular target: SRSF protein kinase 3 (Homo sapiens) (UniProt Q9UPE1); assay: Inhibition of partial length human SRPK3 expressed in bacterial system at 1 uM; in short: as §2
[7] = molecular target: Tyrosine-protein kinase ABL1 (Homo sapiens) (UniProt P00519); assay: Inhibition of partial length human ABL1 phosphorylation expressed in mammalian system at 1 uM; in short: as §1
[8] = molecular target: Fibroblast growth factor receptor 2 (Homo sapiens) (UniProt P21802); assay: Inhibition of partial length human FGFR2 expressed in bacterial system at 1 uM; in short: as §1
[9] = molecular target: Mast/stem cell growth factor receptor Kit (Homo sapiens) (UniProt P10721); assay: Inhibition of partial length human KIT expressed in bacterial system at 1 uM
In short: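 Single-concentration screen at 1 µM test concentration, run as part of a commercial binding/activity profiling panel covering 97 kinases.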

[10] = molecular target: Tyrosine-protein kinase BTK (Homo sapiens) (UniProt Q06187); assay: Inhibition of partial length human BTK expressed in mammalian system at 1 uM; in short: as §1
[11] = molecular target: Glycogen synthase kinase-3 beta (Homo sapiens) (UniProt P49841); assay: Inhibition of partial length human GSK3beta expressed in mammalian system at 1 uM; in short: as §1
[12] = molecular target: Mitogen-activated protein kinase 3 (Homo sapiens) (UniProt P27361); assay: Inhibition of partial length human ERK1 expressed in bacterial system at 1 uM; in short: as §1
[13] = molecular target: Cyclin-dependent kinase 16 (Homo sapiens) (UniProt Q00536); assay: Inhibition of partial length human PCTK1 expressed in mammalian system at 1 uM; in short: as §2
[14] = molecular target: Mitogen-activated protein kinase 14 (Homo sapiens) (UniProt Q16539); assay: Inhibition of partial length human p38alpha expressed in bacterial system at 1 uM; in short: as §2
[15] = molecular target: Receptor tyrosine-protein kinase erbB-4 (Homo sapiens) (UniProt Q15303); assay: Inhibition of partial length human ERBB4 expressed in bacterial system at 1 uM; in short: as §1
[16] = molecular target: NUAK family SNF1-like kinase 2 (Homo sapiens) (UniProt Q9H093); assay: Inhibition of partial length human SNARK expressed in mammalian system at 1 uM; in short: as §2
SW480 = assay: Antiproliferative activity against human SW480 cells assessed as change in phenotypic response measured after prolonged treatment; format: functional, cell-based
[17] = molecular target: Hepatocyte growth factor receptor (Homo sapiens) (UniProt P08581); assay: Inhibition of partial length human MET expressed in bacterial system at 1 uM; in short: as §2
Homo sapiens = species: Homo sapiens; assay: Inhibition of partial length human CDK11 expressed in bacterial system at 1 uM
In short: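 Single-concentration screen within a 97-kinase profiling panel (KinomeEdge), with the compound tested at one fixed concentration across all panel kinases.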

[18] = molecular target: Dual specificity mitogen-activated protein kinase kinase 2 (Homo sapiens) (UniProt P36507); assay: Inhibition of partial length human MEK2 expressed in mammalian system at 1 uM; in short: as §2
[19] = molecular target: Mitogen-activated protein kinase kinase kinase 9 (Homo sapiens) (UniProt P80192); assay: Inhibition of partial length human MLK1 expressed in bacterial system at 1 uM; in short: as §2
[20] = molecular target: MAP/microtubule affinity-regulating kinase 3 (Homo sapiens) (UniProt P27448); assay: Inhibition of partial length human MARK3 expressed in bacterial system at 1 uM; in short: as §1
[21] = molecular target: Non-receptor tyrosine-protein kinase TYK2 (Homo sapiens) (UniProt P29597); assay: Inhibition of partial length human TYK2 JH1catalytic domain expressed in mammalian system at 1 uM; in short: as §2
MDA-MB-231 = assay: Antiproliferative activity against human MDA-MB-231 cells assessed as change in phenotypic response up to 50 uM; format: functional, cell-based
[22] = molecular target: Serine/threonine-protein kinase ULK2 (Homo sapiens) (UniProt Q8IYT8); assay: Inhibition of partial length human ULK2 expressed in mammalian system at 1 uM; in short: as §2
[23] = molecular target: Phosphatidylinositol 4,5-bisphosphate 3-kinase catalytic subunit gamma isoform (Homo sapiens) (UniProt P48736); assay: Inhibition of partial length human PIK3Cgamma expressed in mammalian system at 1 uM; in short: as §2
[24] = system: Serine/threonine-protein kinase B-raf (Homo sapiens), P15056 [V600E]; assay: Inhibition of partial length human BRAF V600E mutant expressed in mammalian system at 1 uM; in short: as §1
[25] = molecular target: MAP kinase-activated protein kinase 2 (Homo sapiens) (UniProt P49137); assay: Inhibition of partial length human MAPKAPK2 expressed in bacterial system at 1 uM; in short: as §1
[26] = molecular target: High affinity nerve growth factor receptor (Homo sapiens) (UniProt P04629); assay: Inhibition of partial length human TRKA expressed in mammalian system at 1 uM; in short: as §2
[27] = molecular target: Platelet-derived growth factor receptor beta (Homo sapiens) (UniProt P09619); assay: Inhibition of partial length human PDGFRbeta expressed in bacterial system at 1 uM; in short: as §2
[28] = molecular target: Testis-specific serine/threonine-protein kinase 1 (Homo sapiens) (UniProt Q9BXA7); assay: Inhibition of partial length human TSSK1B expressed in bacterial system at 1 uM; in short: as §2
HCT-116 = assay: Antiproliferative activity against human HCT116 cells assessed as change in phenotypic response measured after prolonged treatment; format: functional, cell-based
[29] = molecular target: Aurora kinase B (Homo sapiens) (UniProt Q96GD4); assay: Inhibition of partial length human Aurora B expressed in mammalian system at 1 uM; in short: as §1
U2OS = assay: Antiproliferative activity against human U2OS cells assessed as change in phenotypic response up to 50 uM; format: functional, cell-based
SAOS-2 = assay: Antiproliferative activity against human Saos2 cells assessed as change in phenotypic response up to 50 uM; format: functional, cell-based
[30] = molecular target: Tyrosine-protein kinase JAK3 (Homo sapiens) (UniProt P52333); assay: Inhibition of partial length human JAK3 JH1 catalytic domain expressed in mammalian system at 1 uM; in short: as §1
[31] = Permeability across MDCK cells; format: ADME, cell-based, Canis lupus familiaris; settings: dog, read-out: permeability
In short: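 Measured across a confluent MDCK cell monolayer; apparent permeability is reported together with the efflux ratio.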

[32] = molecular target: Serine/threonine-protein kinase PAK 4 (Homo sapiens) (UniProt O96013); assay: Inhibition of partial length human PAK4 expressed in bacterial system at 1 uM; in short: as §2
[33] = molecular target: Dual specificity mitogen-activated protein kinase kinase 1 (Homo sapiens) (UniProt Q02750); assay: Inhibition of partial length human MEK1 expressed in mammalian system at 1 uM; in short: as §1

Sequence of Dual specificity mitogen-activated protein kinase kinase 2 (Homo sapiens) (P36507 whole entry): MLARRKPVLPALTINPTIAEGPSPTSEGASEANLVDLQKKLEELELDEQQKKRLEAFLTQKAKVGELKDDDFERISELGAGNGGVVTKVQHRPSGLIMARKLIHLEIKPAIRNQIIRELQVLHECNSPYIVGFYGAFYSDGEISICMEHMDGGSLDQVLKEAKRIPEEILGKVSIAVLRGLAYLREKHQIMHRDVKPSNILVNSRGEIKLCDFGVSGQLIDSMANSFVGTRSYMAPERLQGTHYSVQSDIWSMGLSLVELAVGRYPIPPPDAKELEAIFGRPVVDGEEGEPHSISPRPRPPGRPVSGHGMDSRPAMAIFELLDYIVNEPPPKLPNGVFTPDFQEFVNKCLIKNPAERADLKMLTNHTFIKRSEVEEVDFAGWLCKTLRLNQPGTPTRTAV
Sequence of Mitogen-activated protein kinase 3 (Homo sapiens) (P27361 whole entry): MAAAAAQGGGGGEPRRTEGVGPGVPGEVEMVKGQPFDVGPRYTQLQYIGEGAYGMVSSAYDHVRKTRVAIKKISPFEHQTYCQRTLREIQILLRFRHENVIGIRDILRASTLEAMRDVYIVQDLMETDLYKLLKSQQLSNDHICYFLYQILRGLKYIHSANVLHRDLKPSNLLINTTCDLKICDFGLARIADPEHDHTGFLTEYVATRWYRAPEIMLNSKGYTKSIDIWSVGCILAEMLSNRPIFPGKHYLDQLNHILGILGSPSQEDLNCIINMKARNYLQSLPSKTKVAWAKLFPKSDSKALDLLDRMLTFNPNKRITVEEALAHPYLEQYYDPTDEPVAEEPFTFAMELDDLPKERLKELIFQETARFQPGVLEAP
Sequence of Serine/threonine-protein kinase 32C (Homo sapiens) (Q86UX6 whole entry): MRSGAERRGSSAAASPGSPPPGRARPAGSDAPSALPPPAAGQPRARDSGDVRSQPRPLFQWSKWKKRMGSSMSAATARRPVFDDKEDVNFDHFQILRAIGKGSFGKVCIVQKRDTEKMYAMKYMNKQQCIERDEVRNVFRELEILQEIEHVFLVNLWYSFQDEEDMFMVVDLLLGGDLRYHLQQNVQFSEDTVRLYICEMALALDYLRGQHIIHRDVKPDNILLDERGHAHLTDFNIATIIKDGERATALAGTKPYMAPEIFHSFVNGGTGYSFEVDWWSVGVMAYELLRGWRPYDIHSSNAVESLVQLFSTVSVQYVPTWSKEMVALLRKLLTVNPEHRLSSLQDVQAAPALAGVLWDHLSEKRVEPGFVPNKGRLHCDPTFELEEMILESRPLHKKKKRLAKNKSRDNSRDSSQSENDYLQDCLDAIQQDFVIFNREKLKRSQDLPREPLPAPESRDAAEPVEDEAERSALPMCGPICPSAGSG
Sequence of Aurora kinase B (Homo sapiens) (Q96GD4 whole entry): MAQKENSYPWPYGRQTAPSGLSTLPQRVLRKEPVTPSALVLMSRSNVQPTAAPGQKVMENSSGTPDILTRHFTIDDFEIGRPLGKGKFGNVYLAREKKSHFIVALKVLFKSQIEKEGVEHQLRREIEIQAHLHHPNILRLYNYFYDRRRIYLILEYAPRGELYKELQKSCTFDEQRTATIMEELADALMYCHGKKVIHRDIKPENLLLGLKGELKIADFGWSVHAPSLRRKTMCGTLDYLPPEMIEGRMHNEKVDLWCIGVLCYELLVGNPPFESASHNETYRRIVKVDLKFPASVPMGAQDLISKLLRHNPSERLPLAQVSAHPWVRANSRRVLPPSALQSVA
Sequence of SRSF protein kinase 3 (Homo sapiens) (Q9UPE1 whole entry): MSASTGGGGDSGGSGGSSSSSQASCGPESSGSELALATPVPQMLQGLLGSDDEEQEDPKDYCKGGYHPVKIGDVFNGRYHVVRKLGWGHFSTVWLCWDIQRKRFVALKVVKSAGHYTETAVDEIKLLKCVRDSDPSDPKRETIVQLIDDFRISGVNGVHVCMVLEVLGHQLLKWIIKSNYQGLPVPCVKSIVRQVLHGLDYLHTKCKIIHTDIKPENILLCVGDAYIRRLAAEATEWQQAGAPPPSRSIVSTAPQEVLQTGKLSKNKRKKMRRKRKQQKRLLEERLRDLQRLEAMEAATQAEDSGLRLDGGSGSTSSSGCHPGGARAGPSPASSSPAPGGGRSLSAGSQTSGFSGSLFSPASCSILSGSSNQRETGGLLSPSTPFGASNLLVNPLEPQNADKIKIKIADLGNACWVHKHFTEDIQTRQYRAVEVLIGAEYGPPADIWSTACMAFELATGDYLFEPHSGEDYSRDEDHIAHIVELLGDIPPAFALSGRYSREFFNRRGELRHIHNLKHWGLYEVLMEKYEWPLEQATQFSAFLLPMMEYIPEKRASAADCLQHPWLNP
Sequence of Tyrosine-protein kinase JAK3 (Homo sapiens) (P52333 whole entry, the tested form may be a part): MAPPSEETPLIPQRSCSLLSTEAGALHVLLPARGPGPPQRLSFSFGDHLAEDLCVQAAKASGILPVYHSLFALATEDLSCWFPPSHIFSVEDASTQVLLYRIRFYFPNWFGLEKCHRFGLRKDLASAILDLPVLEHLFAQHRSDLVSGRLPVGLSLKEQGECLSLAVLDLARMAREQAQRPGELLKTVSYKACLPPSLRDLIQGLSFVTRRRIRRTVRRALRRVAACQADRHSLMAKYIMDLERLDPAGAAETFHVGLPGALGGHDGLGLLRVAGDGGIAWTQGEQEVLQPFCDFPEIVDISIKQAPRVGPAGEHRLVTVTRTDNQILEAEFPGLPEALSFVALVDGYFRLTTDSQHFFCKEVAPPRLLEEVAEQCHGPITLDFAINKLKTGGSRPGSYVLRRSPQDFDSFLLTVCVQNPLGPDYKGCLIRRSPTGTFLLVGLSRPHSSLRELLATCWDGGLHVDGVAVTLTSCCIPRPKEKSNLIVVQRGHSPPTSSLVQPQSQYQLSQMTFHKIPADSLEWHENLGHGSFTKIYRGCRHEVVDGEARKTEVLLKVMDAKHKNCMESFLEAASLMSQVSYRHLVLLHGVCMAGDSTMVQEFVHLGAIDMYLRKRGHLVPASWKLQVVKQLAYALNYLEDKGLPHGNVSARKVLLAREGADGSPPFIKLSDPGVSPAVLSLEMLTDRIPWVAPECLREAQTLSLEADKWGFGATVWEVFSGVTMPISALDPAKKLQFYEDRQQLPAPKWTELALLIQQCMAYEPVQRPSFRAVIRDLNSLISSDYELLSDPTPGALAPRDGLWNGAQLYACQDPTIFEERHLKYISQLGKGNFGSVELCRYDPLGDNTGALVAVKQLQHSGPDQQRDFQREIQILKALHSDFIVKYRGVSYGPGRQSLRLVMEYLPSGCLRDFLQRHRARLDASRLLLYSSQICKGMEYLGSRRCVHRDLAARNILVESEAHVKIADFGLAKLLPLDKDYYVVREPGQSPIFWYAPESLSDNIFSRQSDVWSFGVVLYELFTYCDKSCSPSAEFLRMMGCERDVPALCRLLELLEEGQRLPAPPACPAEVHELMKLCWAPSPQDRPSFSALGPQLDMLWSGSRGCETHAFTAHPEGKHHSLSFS
Sequence of MAP/microtubule affinity-regulating kinase 3 (Homo sapiens) (P27448 whole entry, looked up, the tested form may be a part): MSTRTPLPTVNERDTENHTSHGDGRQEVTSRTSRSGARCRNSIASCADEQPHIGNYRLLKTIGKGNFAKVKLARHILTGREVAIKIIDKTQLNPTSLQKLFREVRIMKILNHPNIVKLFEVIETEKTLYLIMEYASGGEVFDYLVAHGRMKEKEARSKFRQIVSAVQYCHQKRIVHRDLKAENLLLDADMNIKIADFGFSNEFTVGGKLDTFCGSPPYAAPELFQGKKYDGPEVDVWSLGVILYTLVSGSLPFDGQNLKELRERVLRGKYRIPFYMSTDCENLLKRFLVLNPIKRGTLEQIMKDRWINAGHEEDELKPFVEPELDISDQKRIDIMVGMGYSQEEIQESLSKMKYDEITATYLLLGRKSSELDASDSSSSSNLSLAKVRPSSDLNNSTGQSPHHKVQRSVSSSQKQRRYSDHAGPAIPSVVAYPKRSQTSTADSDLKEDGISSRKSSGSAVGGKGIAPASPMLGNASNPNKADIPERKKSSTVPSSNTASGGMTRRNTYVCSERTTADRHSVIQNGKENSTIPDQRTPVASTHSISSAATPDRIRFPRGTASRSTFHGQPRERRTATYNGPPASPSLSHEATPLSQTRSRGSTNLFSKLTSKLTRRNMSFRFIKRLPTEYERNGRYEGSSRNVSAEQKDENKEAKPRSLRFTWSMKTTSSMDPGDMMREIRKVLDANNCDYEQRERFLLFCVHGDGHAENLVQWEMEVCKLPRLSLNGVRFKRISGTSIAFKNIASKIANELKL
Sequence of NUAK family SNF1-like kinase 2 (Homo sapiens) (Q9H093 whole entry): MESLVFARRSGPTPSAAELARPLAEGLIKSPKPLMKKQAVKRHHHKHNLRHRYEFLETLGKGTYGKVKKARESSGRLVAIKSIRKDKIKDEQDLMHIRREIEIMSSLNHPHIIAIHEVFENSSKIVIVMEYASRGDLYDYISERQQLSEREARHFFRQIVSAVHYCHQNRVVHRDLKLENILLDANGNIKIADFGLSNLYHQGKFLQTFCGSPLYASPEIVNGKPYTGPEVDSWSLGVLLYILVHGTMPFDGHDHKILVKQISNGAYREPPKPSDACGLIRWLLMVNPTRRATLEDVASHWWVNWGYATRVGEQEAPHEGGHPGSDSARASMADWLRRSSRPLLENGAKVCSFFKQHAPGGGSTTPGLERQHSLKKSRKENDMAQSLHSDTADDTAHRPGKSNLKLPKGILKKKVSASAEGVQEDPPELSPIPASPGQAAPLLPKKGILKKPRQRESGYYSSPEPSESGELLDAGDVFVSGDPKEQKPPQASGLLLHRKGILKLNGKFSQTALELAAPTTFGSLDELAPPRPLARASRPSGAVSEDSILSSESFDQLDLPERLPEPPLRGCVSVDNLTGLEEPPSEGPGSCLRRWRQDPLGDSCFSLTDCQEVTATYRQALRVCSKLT

Cc1cnc(N)nc1OCC(C)(C)CO
half-life [1]: 5.5 h
inhibition [2]: inactive
inhibition [3]: inactive
inhibition [4]: inactive
inhibition [5]: inactive
inhibition [6]: inactive
inhibition [7]: inactive
inhibition [8]: inactive
inhibition [9]: inactive
inhibition [10]: inactive
inhibition [11]: inactive
inhibition [12]: inactive
inhibition [13]: inactive
inhibition [14]: inactive
inhibition [15]: inactive
inhibition [16]: inactive
Activity (SW480): inactive
inhibition [17]: inactive
inhibition (Homo sapiens): inactive
inhibition [18]: inactive
inhibition [19]: inactive
inhibition [20]: inactive
inhibition [21]: inactive
Activity (MDA-MB-231): inactive
inhibition [22]: inactive
inhibition [23]: inactive
inhibition [24]: inactive
inhibition [25]: inactive
inhibition [26]: inactive
inhibition [27]: inactive
inhibition [28]: inactive
Activity (HCT-116): inactive
inhibition [29]: inactive
Activity (U2OS): inactive
Activity (SAOS-2): inactive
inhibition [30]: inactive
Papp [31]: 32 ×10⁻⁶ cm/s
inhibition [32]: inactive
inhibition [33]: inactive
